Results taken from ChEMBL document CHEMBL3627612, “Hirsutinolide Series Inhibit Stat3 Activity, Alter GCN1, MAP1B, Hsp105, G6PD, Vimentin, TrxR1, and Importin α-2 Expression, and Induce Antitumor Effects against Human Glioma” (J Med Chem, 2015).
The source made the active and inactive calls. No cut-off for these calls is given here.

Tests used:
[1] = Cytotoxicity against mouse V-Src -transformed NIH/3T3 cells at 2.5 uM by trypan blue exclusion with phase contrast microscopy; type: cell-based; settings: nih3t3, 2.5 µM
[2] = Cytotoxicity against mouse NIH/3T3 cells at 1 uM by trypan blue exclusion with phase contrast microscopy; type: cell-based; settings: nih3t3, 1 µM
[3] = Cell cycle arrest in human U251MG cells assessed as accumulation at G2/M phase at 5 uM for 15 hrs by flow cytometry; type: functional, cell-based; settings: U-251
[4] = test system: U-251; assay: Induction of apoptosis in human U251MG cells assessed as PARP level at 8 uM after 24 to 48 hrs by immunoblot analysis; type: functional, cell-based
[5] = test system: U-251; assay: Induction of apoptosis in human U251MG cells assessed as cleaved caspase 3 level at 8 uM after 24 to 48 hrs by immunoblot analysis; type: functional, cell-based
[6] = Decrease in TxR1 cytoplasmic isoform 3 expression in human U251MG cells at 5 uM for 1 hr by mass spectrometry relative to control; type: functional, cell-based; settings: U-251
How it was run: (§1)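 Global proteomic mass spectrometry of lysates from U251MG cells treated 1 h with 5 μM compound; protein levels expressed relative to DMSO-treated cells.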

[7] = target: Signal transducer and activator of transcription 3 (Mus musculus) (UniProt P42227); assay: Inhibition of Stat3 dimer DNA binding activity in mouse NIH3T3/vSrc nuclear extract at 10 uM preincubated for 30 mins followed by addition of radiolabeled probe hSIE for 30 mins by EMSA in presence of 50 uM Cys
[8] = target: T1, Signal transducer and activator of transcription 3 (Homo sapiens, UniProt P40763); assay: Inhibition of Stat3 activity in human U251MG cells assessed as decrease in c-Myc expression at 5 uM after 24 hrs by immunoblot analysis; type: cell-based; settings: U-251
How it was run: (§2)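 U251MG cells treated with 5 μM compound for 0–24 h. Whole-cell lysates immunoblotted for pStat3, Stat3, c-Myc, Bcl-2, Bcl-xL, Mcl-1, GAPDH. Control was 0.025% DMSO.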

[9] = target: T1, Signal transducer and activator of transcription 3; assay: Inhibition of Stat3 activity in human U251MG cells assessed as decrease in Bcl-2 expression at 5 uM after 24 hrs by immunoblot analysis; type: cell-based; settings: U-251; how it was run: as §2
[10] = target: T1, Signal transducer and activator of transcription 3; assay: Inhibition of Stat3 activity in human U251MG cells assessed as decrease in Bcl-xl expression at 5 uM after 24 hrs by immunoblot analysis; type: cell-based; settings: U-251; how it was run: as §2
[11] = Decrease in vimentin expression in human U251MG cells at 5 uM for 1 hr by mass spectrometry relative to control; type: functional, cell-based; settings: U-251; how it was run: as §1
[12] = target: Tyrosine-protein kinase JAK2 (Homo sapiens) (UniProt O60674); assay: Modulation of Jak2 phosphorylation in human U251MG cells at 5 uM after 0.5 to 24 hrs by immunoblot analysis; type: cell-based; settings: U-251
How it was run: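 U251MG glioma cells (RPMI or DMEM, 10% FBS, 1% nonessential amino acids) treated with 5 μM compound for 0–24 h; 0.025% DMSO control. Whole-cell lysates of equal total protein immunoblotted for pErk1/2, Erk1/2, pJAK2 and JAK2 with β-actin or GAPDH loading controls. Representative of 2–4 independent determinations.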

[13] = target: T1, Signal transducer and activator of transcription 3; assay: Inhibition of Stat3 phosphorylation in human U251MG cells transfected with Stat3 flag-tagged N-terminal domain at 5 uM after 1.5 hrs by immunoblot analysis; type: cell-based; settings: U-251
How it was run: (§3)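 U251MG cells transiently transfected with 7.5–21 μg FLAG-Stat3 NTD, CCD, DBD or CTD plasmid, or pcDNA3 mock. Re-seeded 24 h later; after another 18 h, treated with or without 5 μM compound for 1.5 h. Whole-cell lysates immunoblotted for FLAG, pY705Stat3, Stat3, GAPDH. 0.025% DMSO control. Representative of 2 independent determinations.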

[14] = target: T1, Signal transducer and activator of transcription 3; assay: Inhibition of Stat3 phosphorylation in human U251MG cells transfected with Stat3 flag-tagged coliled coil domain at 5 uM after 1.5 hrs by immunoblot analysis; type: cell-based; settings: U-251; how it was run: as §3
[15] = target: T1, Signal transducer and activator of transcription 3; assay: Inhibition of Stat3 phosphorylation in human U251MG cells transfected with Stat3 flag-tagged C-terminal domain at 5 uM after 1.5 hrs by immunoblot analysis; type: cell-based; settings: U-251; how it was run: as §3
[16] = target: T1, Signal transducer and activator of transcription 3; assay: Inhibition of Stat3 phosphorylation in human U251MG cells transfected with Stat3 flag-tagged DNA-binding domain at 5 uM after 1.5 hrs by immunoblot analysis; type: cell-based; settings: U-251; how it was run: as §3

T1 sequence (P40763 whole entry): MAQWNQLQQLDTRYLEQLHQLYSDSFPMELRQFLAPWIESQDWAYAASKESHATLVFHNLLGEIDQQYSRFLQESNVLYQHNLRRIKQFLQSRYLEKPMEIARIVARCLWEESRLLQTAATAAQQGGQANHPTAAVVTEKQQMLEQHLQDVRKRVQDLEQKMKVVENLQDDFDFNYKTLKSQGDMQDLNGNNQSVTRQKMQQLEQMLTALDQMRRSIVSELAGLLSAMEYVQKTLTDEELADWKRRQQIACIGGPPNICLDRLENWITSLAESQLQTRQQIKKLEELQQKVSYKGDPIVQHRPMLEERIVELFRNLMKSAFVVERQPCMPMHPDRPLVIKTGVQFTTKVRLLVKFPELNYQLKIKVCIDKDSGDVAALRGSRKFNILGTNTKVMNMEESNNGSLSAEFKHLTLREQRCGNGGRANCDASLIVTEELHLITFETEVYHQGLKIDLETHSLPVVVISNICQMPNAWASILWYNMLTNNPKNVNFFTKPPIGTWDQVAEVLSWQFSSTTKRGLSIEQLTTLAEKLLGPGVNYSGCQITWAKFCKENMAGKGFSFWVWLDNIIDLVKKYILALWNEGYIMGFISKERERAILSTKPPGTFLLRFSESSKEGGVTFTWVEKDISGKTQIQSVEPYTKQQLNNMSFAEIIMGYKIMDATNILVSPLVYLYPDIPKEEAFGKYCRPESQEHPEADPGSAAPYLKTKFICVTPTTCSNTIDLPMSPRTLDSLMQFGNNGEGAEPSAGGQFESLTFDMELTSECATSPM
Signal transducer and activator of transcription 3 (Mus musculus), sequence (P42227 whole entry): as the sequence (P40763 whole entry) above, with E760D counted along it
Tyrosine-protein kinase JAK2 (Homo sapiens), sequence (O60674 whole entry): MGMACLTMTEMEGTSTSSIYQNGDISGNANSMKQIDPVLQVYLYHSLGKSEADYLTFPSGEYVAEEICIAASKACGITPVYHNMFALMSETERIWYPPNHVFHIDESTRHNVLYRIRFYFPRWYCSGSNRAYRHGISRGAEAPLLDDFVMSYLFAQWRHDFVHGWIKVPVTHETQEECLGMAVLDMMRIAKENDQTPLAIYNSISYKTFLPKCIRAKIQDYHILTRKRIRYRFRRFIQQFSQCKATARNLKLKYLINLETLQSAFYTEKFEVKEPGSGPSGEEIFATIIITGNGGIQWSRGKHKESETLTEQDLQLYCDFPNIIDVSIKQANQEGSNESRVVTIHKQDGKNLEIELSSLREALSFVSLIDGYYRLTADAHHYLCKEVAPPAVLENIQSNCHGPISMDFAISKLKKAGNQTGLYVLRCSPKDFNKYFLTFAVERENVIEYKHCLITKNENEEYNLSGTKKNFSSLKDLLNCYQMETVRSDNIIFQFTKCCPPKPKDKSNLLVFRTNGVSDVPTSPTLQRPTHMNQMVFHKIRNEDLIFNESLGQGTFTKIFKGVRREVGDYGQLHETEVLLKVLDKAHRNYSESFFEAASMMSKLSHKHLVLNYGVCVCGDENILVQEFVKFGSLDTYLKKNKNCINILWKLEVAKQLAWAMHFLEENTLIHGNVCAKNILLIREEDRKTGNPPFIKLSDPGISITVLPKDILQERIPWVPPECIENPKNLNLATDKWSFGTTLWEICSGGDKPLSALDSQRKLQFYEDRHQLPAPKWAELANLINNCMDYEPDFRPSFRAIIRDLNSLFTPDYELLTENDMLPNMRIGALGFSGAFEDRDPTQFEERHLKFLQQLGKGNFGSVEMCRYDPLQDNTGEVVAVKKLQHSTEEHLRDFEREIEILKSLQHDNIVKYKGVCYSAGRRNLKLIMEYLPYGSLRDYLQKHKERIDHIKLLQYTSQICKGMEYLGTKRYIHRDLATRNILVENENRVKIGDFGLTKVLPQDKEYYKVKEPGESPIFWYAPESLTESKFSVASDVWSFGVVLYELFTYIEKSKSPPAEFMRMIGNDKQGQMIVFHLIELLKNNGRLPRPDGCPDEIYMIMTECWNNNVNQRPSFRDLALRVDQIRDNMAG

| Compound | Activity [1] | Activity [2] | Activity [3] | Activity [4] | Activity [5] | fold change (FC) [6] | inhibition [7] | inhibition [8] | inhibition [9] | inhibition [10] | fold change (FC) [11] | Activity [12] | inhibition [13] | inhibition [14] | inhibition [15] | inhibition [16] |
| --- | --- | --- | --- | --- | --- | --- | --- | --- | --- | --- | --- | --- | --- | --- | --- | --- |
| C/C=C(\C)C(=O)OCC1=C2/C(=C\[C@@]3(C)CC[C@](O)(O3)[C@H](C)C[C@@H]2O)OC1=O | Toxic | Non-toxic | Active | inactive | inactive | 0.305 | Active | – | – | – | – | – | – | – | – | – |
| C/C=C(\C)C(=O)O[C@H]1C[C@@H](C)[C@]2(O)CC[C@](C)(/C=C3/OC(=O)C(COC(C)=O)=C31)O2 | – | – | – | – | – | – | – | Active | Active | Active | 0.308 | Active | Active | Active | Active | inactive |
